# The source made the active and inactive calls. The rule behind the calls is not given here.
# Legend:
# MDA-MB-231 [1] = test: Antiinvasive activity in human MDA-MB-231 cells assessed as inhibition of cell invasion at 5 uM by boyden chamber method relative to control; type: functional
# MDA-MB-231 [2] = test: Ex vivo antitumor activity against human MDA-MB-231 cells co-cultured with neonatal Swiss mouse bone in BGJb medium assessed as inhibition of tumor growth at 5 uM administered simultaneously with cancer cells measured on day 5 post treatment by Gaussia luciferase reporter gene assay relative to control; type: functional
# Procedure, shortened: (§1)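 Calvariae from […] Swiss mouse pups were punched into 4 or 5 mm disks. Each was seeded with 1 x 10^4 tumor cells (lentiviral secreted Gaussia luciferase/GFP-blasticidin, FACS-sorted GFP+) in BGJb plus 10% fetal calf serum at 37°C, 5% CO2. After 24 h bones moved to fresh wells; medium changed every 2 days. Conditioned-medium luciferase read as RLU. Biological triplicate, mean ± SD, Welch's t-test.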
# MDA-MB-231 [3] = test: Ex vivo antitumor activity against human MDA-MB-231 cells co-cultured with neonatal Swiss mouse bone in BGJb medium assessed as inhibition of tumor growth at 5 uM administered simultaneously with cancer cells measured on day 7 post treatment by Gaussia luciferase reporter gene assay relative to control; type: functional; procedure, shortened: as §1
# MDA-MB-231 [4] = test: Ex vivo antitumor activity against human MDA-MB-231 cells co-cultured with neonatal Swiss mouse bone in BGJb medium assessed as inhibition of tumor growth at 5 uM administered on day 2 post cancer cells addition measured on day 5 post treatment by Gaussia luciferase reporter gene assay relative to control; type: functional; procedure, shortened: as §1
# MDA-MB-231 [5] = test: Ex vivo antitumor activity against human MDA-MB-231 cells co-cultured with neonatal Swiss mouse bone in BGJb medium assessed as inhibition of tumor growth at 5 uM administered on day 2 post cancer cells addition measured on day 7 post treatment by Gaussia luciferase reporter gene assay relative to control; type: functional; procedure, shortened: as §1
# MDA-MB-231 [6] = test: Antiinvasive activity in human MDA-MB-231 cells by boyden chamber method; type: functional, cell-based
# MDA-MB-231 [7] = test: Cytotoxicity against human MDA-MB-231 cells at 0.625 to 5 uM after 24 hrs; type: cell-based; details: mda-mb-231, 24 h
# U-87 MG [8] = test: Antiinvasive activity in human U87 cells at 5 uM by boyden chamber method; type: functional, cell-based; details: U-87MG ATCC
# NCI-H460 [9] = test: Antiinvasive activity in human NCI-H460 cells at 5 uM by boyden chamber method; type: functional, cell-based
# MIA PaCa-2 [10] = test: Antiinvasive activity in human MIAPaCa2 cells at 5 uM by boyden chamber method; type: functional, cell-based
# U-87 MG [11] = test: Cytotoxicity against human U87 cells after 24 hrs; type: cell-based; details: u-87mg atcc
# NCI-H460 [12] = test: Cytotoxicity against human NCI-H460 cells after 24 hrs; type: cell-based; details: nci-h460, 24 h
# MIA PaCa-2 [13] = test: Cytotoxicity against human MIAPaCa2 cells after 24 hrs; type: cell-based; details: mia paca-2, 24 h
# MDA-MB-231 [14] = test: Antimigratory activity in human MDA-MB-231 cells at 10 uM after 9 hrs by wound healing assay; type: functional, cell-based
# Procedure, shortened: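 Confluent monolayers in 12-well plates were scratched with a micropipette tip, washed, then cultured in complete medium with compound. Gap width between wound edges was measured by microscopy in three random regions right after wounding and at 6 and 9 h.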
# [15] = Inhibition of angiogenesis in human HRMEC assessed as inhibition of endothelial cell tube formation up to 10 uM after 8 hrs by microscopic analysis
# Procedure, shortened: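 Primary human retinal microvascular endothelial cells were grown on Matrigel in complete medium for 8 h, then tubule formation was measured. Significance was assessed by ANOVA.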
# MDA-MB-231 [16] = test: Cytotoxicity against human MDA-MB-231 cells at 12.5 uM after 3 days by MTS assay; type: cell-based; details: mda-mb-231, 72 h
# Bone [17] = test: Down regulation of TRAP expression in neonatal Swiss mouse calvariae bone co-cultured with human MDA-MB-231 cells measured on day 7 post treatment by SYBR green-dye based RT-qPCR analysis; type: functional, tissue-based; details: Bone element
# Procedure, shortened: (§2)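 Calvarial disk cultures ([…] Swiss pups) in BGJb plus 10% fetal calf serum were PBS-washed at day 7 and bead-homogenized in Qiazol. Aqueous-phase RNA was isolated, reverse-transcribed and run in triplicate real-time PCR with species-specific primers. Expression was normalized to ribosomal protein L32 mRNA. n = 3 or 4 cultures, ANOVA.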
# Bone [18] = test: Down regulation of RANKL expression in neonatal Swiss mouse calvariae bone co-cultured with human MDA-MB-231 cells measured on day 7 post treatment by SYBR green-dye based RT-qPCR analysis; type: functional, tissue-based; details: Bone element; procedure, shortened: as §2
# Bone [19] = test: Effect on Col1A1 expression in neonatal Swiss mouse calvariae bone co-cultured with human MDA-MB-231 cells measured on day 7 post treatment by SYBR green-dye based RT-qPCR analysis; type: functional, tissue-based; details: Bone element; procedure, shortened: as §2
# Bone [20] = test: Effect on osteocalcin expression in neonatal Swiss mouse calvariae bone co-cultured with human MDA-MB-231 cells measured on day 7 post treatment by SYBR green-dye based RT-qPCR analysis; type: functional, tissue-based; details: Bone element; procedure, shortened: as §2
# Bone [21] = test: Effect on TRAP expression in neonatal Swiss mouse calvariae bone measured on day 7 post treatment by SYBR green-dye based RT-qPCR analysis; type: functional, tissue-based; details: Bone element; procedure, shortened: as §2
# Bone [22] = test: Effect on RANKL expression in neonatal Swiss mouse calvariae bone measured on day 7 post treatment by SYBR green-dye based RT-qPCR analysis; type: functional, tissue-based; details: Bone element; procedure, shortened: as §2
# MDA-MB-231 [23] = test: Effect on ICAM expression in human MDA-MB-231 cells co-cultured with neonatal Swiss mouse calvariae bone measured on day 7 post treatment by SYBR green-dye based RT-qPCR analysis; type: functional, cell-based; procedure, shortened: as §2
# MDA-MB-231 [24] = test: Down regulation of ENPP1 expression in human MDA-MB-231 cells co-cultured with neonatal Swiss mouse calvariae bone measured on day 7 post treatment by SYBR green-dye based RT-qPCR analysis relative to control; type: functional; procedure, shortened: as §2
# MDA-MB-231 [25] = test: Effect on CTGF expression in human MDA-MB-231 cells co-cultured with neonatal Swiss mouse calvariae bone measured on day 7 post treatment by SYBR green-dye based RT-qPCR analysis; type: functional, cell-based; procedure, shortened: as §2
# MDA-MB-231 [26] = test: Down regulation of CCN3 expression in human MDA-MB-231 cells co-cultured with neonatal Swiss mouse calvariae bone measured on day 7 post treatment by SYBR green-dye based RT-qPCR analysis relative to control; type: functional; procedure, shortened: as §2
# MDA-MB-231 [27] = test: Effect on CCL2 expression in human MDA-MB-231 cells co-cultured with neonatal Swiss mouse calvariae bone measured on day 7 post treatment by SYBR green-dye based RT-qPCR analysis; type: functional, cell-based; procedure, shortened: as §2
# MDA-MB-231 [28] = test: Down regulation of IL-8 expression in human MDA-MB-231 cells co-cultured with neonatal Swiss mouse calvariae bone measured on day 7 post treatment by SYBR green-dye based RT-qPCR analysis; type: functional, cell-based; procedure, shortened: as §2
# MDA-MB-231 [29] = test: Down regulation of FGF5 expression in human MDA-MB-231 cells co-cultured with neonatal Swiss mouse calvariae bone measured on day 7 post treatment by SYBR green-dye based RT-qPCR analysis; type: functional, cell-based; procedure, shortened: as §2
# MDA-MB-231 [30] = test: Upregulation of BCL2L1 expression in human MDA-MB-231 cells co-cultured with neonatal Swiss mouse calvariae bone measured on day 7 post treatment by SYBR green-dye based RT-qPCR analysis; type: functional, cell-based; procedure, shortened: as §2
# MDA-MB-231 [31] = test: Upregulation of Fas expression in human MDA-MB-231 cells co-cultured with neonatal Swiss mouse calvariae bone measured on day 7 post treatment by SYBR green-dye based RT-qPCR analysis; type: functional, cell-based; procedure, shortened: as §2
# MDA-MB-231 [32] = test: Down regulation of CDH11 expression in human MDA-MB-231 cells co-cultured with neonatal Swiss mouse calvariae bone measured on day 7 post treatment by SYBR green-dye based RT-qPCR analysis
smiles,measurement,setting,value
O=C1C2NN=C(c3ccc(Cl)cc3)C2C(c2ccc(C(F)(F)F)cc2)N1CCc1c[nH]c2ccccc12 (configuration not stated),inhibition at 5 µM,MDA-MB-231 [1],90%
same,TGI,MDA-MB-231 [2],Active
same,TGI,MDA-MB-231 [3],Active
same,TGI,MDA-MB-231 [4],Active
same,TGI,MDA-MB-231 [5],Active
COc1ccc(N2C(=O)C3NN=C(c4ccc(Cl)cc4)C3C2c2cccc(F)c2)cn1 (configuration not stated),TGI,MDA-MB-231 [2],Active
same,TGI,MDA-MB-231 [3],Active
same,TGI,MDA-MB-231 [4],Active
same,TGI,MDA-MB-231 [5],Active
CCCN1N=C(c2ccc(Cl)cc2)C2C1C(=O)N(c1ccc(C)c(Br)c1)C2c1cccc(F)c1 (configuration not stated),inhibition at 5 µM,MDA-MB-231 [1],> 70%
same,TGI,MDA-MB-231 [2],Active
same,TGI,MDA-MB-231 [3],Active
same,TGI,MDA-MB-231 [4],Active
same,TGI,MDA-MB-231 [5],Active
CC(C)N1N=C(c2ccc(Cl)cc2)C2C(c3cccc(F)c3)N(CCc3c[nH]c4ccccc34)C(=O)C21 (configuration not stated),inhibition at 5 µM,MDA-MB-231 [1],> 70%
same,TGI,MDA-MB-231 [2],Active
same,TGI,MDA-MB-231 [3],40%
same,TGI,MDA-MB-231 [4],Active
same,TGI,MDA-MB-231 [5],40%
O=C1C2NN=C(c3ccc(Cl)cc3)C2C(c2cccc(F)c2)N1Cc1c[nH]c2ccccc12 (configuration not stated),inhibition at 5 µM,MDA-MB-231 [1],20%
same,TGI,MDA-MB-231 [2],Active
same,TGI,MDA-MB-231 [3],Active
same,TGI,MDA-MB-231 [4],Active
same,TGI,MDA-MB-231 [5],Active
O=C1C2NN=C(c3ccc(Cl)cc3)C2C(c2cccc(F)c2)N1CCc1cccnc1 (configuration not stated),inhibition at 5 µM,MDA-MB-231 [1],40%
same,TGI,MDA-MB-231 [2],Active
same,TGI,MDA-MB-231 [3],Active
same,TGI,MDA-MB-231 [4],Active
same,TGI,MDA-MB-231 [5],Active
O=C1C2NN=C(c3ccc(Cl)cc3)C2C(c2cccc(F)c2)N1CCc1c[nH]c2ccccc12 (configuration not stated),Activity,MDA-MB-231 [6],Dose-dependent effect
same,IC50,MDA-MB-231 [6],2600 nM
same,Activity,MDA-MB-231 [7],Non-Toxic
same,Activity,U-87 MG [8],inactive
same,Activity,NCI-H460 [9],inactive
same,Activity,MIA PaCa-2 [10],Active
same,Activity,U-87 MG [11],Non-Toxic
same,Activity,NCI-H460 [12],Non-Toxic
same,Activity,MIA PaCa-2 [13],Non-Toxic
same,Activity,MDA-MB-231 [14],inactive
same,Activity,[15],Not Active
same,inhibition at 5 µM,MDA-MB-231 [1],> 70%
same,TGI,MDA-MB-231 [2],70%
same,TGI,MDA-MB-231 [3],60%
same,TGI,MDA-MB-231 [4],53%
same,TGI,MDA-MB-231 [5],36%
same,Activity,MDA-MB-231 [16],Non-Toxic
same,Activity,Bone [17],Active
same,Activity,Bone [18],Active
same,Activity,Bone [19],inactive
same,Activity,Bone [20],inactive
same,Activity,Bone [21],inactive
same,Activity,Bone [22],Active
same,Activity,MDA-MB-231 [23],inactive
same,Activity,MDA-MB-231 [24],90%
same,Activity,MDA-MB-231 [25],inactive
same,Activity,MDA-MB-231 [26],90%
same,Activity,MDA-MB-231 [27],inactive
same,Activity,MDA-MB-231 [28],Active
same,Activity,MDA-MB-231 [29],inactive
same,Activity,MDA-MB-231 [30],Active
same,Activity,MDA-MB-231 [31],Active
same,Activity,MDA-MB-231 [32],Active

# From ChEMBL document CHEMBL4308891, “Small molecules inhibit ex vivo tumor growth in bone” (Bioorg Med Chem, 2018)
